As usually defined, the Kd is the constant that tells how readily two partners part at equilibrium. A lower Kd goes with a tighter complex.

Here are results for 1 molecule from article PMC8928501 (ACS Omega, 2022).

SMILES strings stand for the structures.

The target in this assay is human transferrin (Tf) (Homo sapiens, UniProt P02787). Briefly: isothermal titration calorimetry. In kind it is binding. The essentials: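 Human transferrin in the sample cell, stated as 25 μM in one place and 20 μM in another; dialyzed and degassed before loading. Test compound at 200 μM in the syringe, added by automated titration after an initial dummy injection. Binding isotherm fitted to a two-site model to obtain the thermodynamic parameters.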
Chain of human transferrin (Tf) (P02787 20-698): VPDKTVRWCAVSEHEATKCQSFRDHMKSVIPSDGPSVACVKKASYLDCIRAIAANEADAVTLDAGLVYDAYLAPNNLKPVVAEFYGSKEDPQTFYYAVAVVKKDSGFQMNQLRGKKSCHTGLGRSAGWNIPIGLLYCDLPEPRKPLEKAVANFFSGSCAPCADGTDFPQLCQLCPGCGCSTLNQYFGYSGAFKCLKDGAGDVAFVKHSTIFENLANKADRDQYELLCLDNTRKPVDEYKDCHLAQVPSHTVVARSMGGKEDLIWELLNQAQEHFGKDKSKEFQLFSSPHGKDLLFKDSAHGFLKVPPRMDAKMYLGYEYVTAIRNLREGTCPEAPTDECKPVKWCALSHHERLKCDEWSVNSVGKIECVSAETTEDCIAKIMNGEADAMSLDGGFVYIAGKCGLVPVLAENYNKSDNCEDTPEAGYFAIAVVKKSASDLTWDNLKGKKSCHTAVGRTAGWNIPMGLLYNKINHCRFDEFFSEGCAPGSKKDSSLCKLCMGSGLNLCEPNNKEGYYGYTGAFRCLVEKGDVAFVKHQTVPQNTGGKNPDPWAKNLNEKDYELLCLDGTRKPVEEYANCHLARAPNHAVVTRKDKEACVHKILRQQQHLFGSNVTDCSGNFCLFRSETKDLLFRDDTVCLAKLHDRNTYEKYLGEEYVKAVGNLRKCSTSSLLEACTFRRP
(ITC needs no label: the signal is the heat of the interaction.)

Consider `CNCCC(Oc1ccc(C(F)(F)F)cc1)c1ccccc1` (stereo not shown) [Fluoxetine], for which binding was characterised by a dissociation constant (Kd) of 6.9 µM.
